{"data": "Results gathered from unrelated publications", "observed": "cell growth or viability", "note": "Protocols differ between the studies behind these lines. pEC50: −log10 of the molar value."}
{"SMILES": "OCc1ccc(-c2nn(Cc3ccccn3)c3cccnc23)o1", "cell line": "RBE", "technique": "ATP luminescence", "concentration": "46 µM", "time": "72 h", "endpoint": "inhibition", "result": "76%"}
{"SMILES": "C[C@H](Nc1ccc2c(c1)OCCn1cc(N3C(=O)OC[C@H]3C(F)F)nc1-2)C(N)=O", "cell line": "MDA-MB-361", "technique": "ATP luminescence", "time": "5 days", "endpoint": "pEC50", "result": 8.12}
{"SMILES": "O=C(NCCc1ccccn1)c1ccc(-c2nc3ccc4[nH]ncc4c3c3c2CCCC3)cc1", "cell line": "MV4-11", "technique": "resazurin", "time": "72 h", "endpoint": "GI50", "result": "1000 nM"}
{"SMILES": "CCN(Cc1ccc(F)cc1)c1ccc(CO)c(Cl)c1", "cell line": "RBE", "technique": "ATP luminescence", "concentration": "46 µM", "time": "72 h", "endpoint": "inhibition", "result": "53%"}
{"SMILES": "Cc1n[nH]c2ccc3nc(-c4ccc(C(=O)NCCN(C)C)cc4)c4c(c3c12)CCCC4", "cell line": "MV4-11", "technique": "resazurin", "time": "72 h", "endpoint": "GI50", "result": "8 nM"}
{"SMILES": "O=C(Nc1ccccc1/N=c1\\cc(-c2ccc3c(c2)OCCO3)oc2cc(F)ccc12)N1CCOCC1", "cell line": "MDA-MB-468", "technique": "CCK-8", "concentration": "1 µM", "endpoint": "inhibition", "result": "-2.71%"}
{"SMILES": "CCN(Cc1c(F)cccc1OC)c1ccc(CO)c(Cl)c1", "cell line": "RBE", "technique": "ATP luminescence", "concentration": "46 µM", "time": "72 h", "endpoint": "inhibition", "result": "65%"}
{"SMILES": "Cc1n[nH]c2ccc3nc(-c4ccc(C(=O)N(C)CCN(C)C)cc4)c4c(c3c12)CCCCC4", "cell line": "MV4-11", "technique": "resazurin", "time": "72 h", "endpoint": "GI50", "result": "522 nM"}
{"SMILES": "COc1ccc2/c(=N/c3ccccc3NC(=O)N3CCOCC3)cc(-c3ccc4c(c3)OCCO4)oc2c1", "cell line": "MDA-MB-468", "technique": "CCK-8", "concentration": "1 µM", "endpoint": "inhibition", "result": "18.7%"}
{"SMILES": "OCc1ccc(N(Cc2ccc(F)cc2)CC2CC2)cc1Cl", "cell line": "RBE", "technique": "ATP luminescence", "concentration": "46 µM", "time": "72 h", "endpoint": "inhibition", "result": "55%"}
{"SMILES": "C[C@H](N)C(=O)Nc1ccccc1/N=c1\\cc(-c2ccc3c(c2)OCCO3)oc2c(N)cccc12", "cell line": "MDA-MB-468", "technique": "CCK-8", "concentration": "1 µM", "endpoint": "inhibition", "result": "2.63%"}
{"SMILES": "NC(=O)c1ccc(-c2nc3ccc4[nH]ncc4c3c3c2CCCC3)cc1", "cell line": "MV4-11", "technique": "resazurin", "time": "72 h", "endpoint": "GI50", "result": "57 nM"}
{"SMILES": "OCC1CCC(c2nn(Cc3ccccc3)c3ccccc23)O1 (centres unmarked)", "cell line": "RBE", "technique": "ATP luminescence", "concentration": "46 µM", "time": "72 h", "endpoint": "inhibition", "result": "13%"}
{"SMILES": "Cc1n[nH]c2ccc3nc(-c4ccc(C(=O)NCCN5CCCC5)cc4)c4c(c3c12)CCCC4", "cell line": "MV4-11", "technique": "resazurin", "time": "72 h", "endpoint": "GI50", "result": "428 nM"}
{"SMILES": "C[C@H](N)C(=O)Nc1ccccc1/N=c1\\cc(-c2ccc3c(c2)OCO3)oc2ccccc12", "cell line": "MDA-MB-468", "technique": "CCK-8", "concentration": "1 µM", "endpoint": "inhibition", "result": "6.3%"}
{"SMILES": "OCc1ccc(-c2nn(Cc3ccc(F)cc3)c3ccccc23)o1", "cell line": "RBE", "technique": "ATP luminescence", "concentration": "46 µM", "time": "72 h", "endpoint": "inhibition", "result": "66%"}
{"SMILES": "C[C@H](N)C(=O)Nc1ccccc1/N=c1\\cc(-c2ccc3c(c2)OCCO3)oc2cc(F)ccc12", "cell line": "MDA-MB-468", "technique": "CCK-8", "concentration": "1 µM", "endpoint": "inhibition", "result": "12.8%"}
{"SMILES": "O=C(CCCCCCC(=O)Nc1ccccc1)NO", "cell line": "HBL1", "technique": "ATP luminescence", "concentration": "0.1 µM", "time": "5 days", "endpoint": "viability", "result": "132%"}
{"SMILES": "COCCNC(=O)c1ccc(-c2nc3ccc4[nH]ncc4c3c3c2CCCC3)cc1", "cell line": "MV4-11", "technique": "resazurin", "time": "72 h", "endpoint": "GI50", "result": "400 nM"}
{"SMILES": "COc1ccc2/c(=N/c3ccccc3NC(=O)[C@@H](N)C(C)(C)C)cc(-c3ccc4c(c3)OCCO4)oc2c1", "cell line": "MDA-MB-468", "technique": "CCK-8", "concentration": "1 µM", "endpoint": "inhibition", "result": "10.8%"}
